Bioassay records: PubChem BioAssay, Johns Hopkins Ion Channel Center
MrgX1 antagonist = blocks BAM8-22 activation of human MrgX1 receptor | Q96LB2 | MRGX1-HEK293 calcium flux, Fluo-4, BAM8-22 antagonism; hits give low values | B-score at 10 µM | 310,000 compounds, 1.3% hits | AID 588676;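 active = calcium-response B-score plate-corrected more than 3 library SD below zero, starting fluorescence within 5 deviations, no agonist response on first addition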;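 note: peak minus trough fluorescence over baseline after final BAM8-22 challenge near maximal dose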
Target sequence (Q96LB2 whole entry, looked up): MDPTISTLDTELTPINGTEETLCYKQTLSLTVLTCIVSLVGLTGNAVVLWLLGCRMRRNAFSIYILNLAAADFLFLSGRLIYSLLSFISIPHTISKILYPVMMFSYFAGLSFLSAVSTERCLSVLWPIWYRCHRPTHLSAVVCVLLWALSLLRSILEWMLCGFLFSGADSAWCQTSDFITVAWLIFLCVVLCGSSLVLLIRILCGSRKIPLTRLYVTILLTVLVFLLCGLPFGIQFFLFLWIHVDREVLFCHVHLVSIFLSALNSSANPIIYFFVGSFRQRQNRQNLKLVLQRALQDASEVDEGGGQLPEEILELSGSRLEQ
RGS4 inh = inhibitors of human RGS4; 310,000 compounds, 0.45% hits; B-score at 10 µM; HEK293 M3R/RGS4 inducible, Fluo-4 calcium flux; hits give high values; triggered by carbachol at its EC20; P49798;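 active = B-score, a plate-corrected calcium signal, over three deviations above library mean, with baseline fluorescence within five deviations of library mean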;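 note: RGS4 expression induced by doxycycline in cells with stable M3 receptor; B-score is computed from the integrated fluorescence ratio over baseline after carbachol; higher B-score means a larger calcium signal and so more RGS4 inhibition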
Target sequence (P49798 whole entry, looked up): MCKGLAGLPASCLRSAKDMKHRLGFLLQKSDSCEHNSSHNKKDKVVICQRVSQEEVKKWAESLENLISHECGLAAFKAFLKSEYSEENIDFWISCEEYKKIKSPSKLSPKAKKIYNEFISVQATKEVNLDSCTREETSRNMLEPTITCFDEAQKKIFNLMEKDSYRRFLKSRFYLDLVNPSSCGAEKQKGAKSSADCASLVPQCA
MrgX1 ag = agonists of human MrgX1 receptor; Q96LB2; MrgX1-HEK293 cells, Fluo-4 calcium fluorescence, agonist mode; hits give high values; B-score at 10 µM; 310,000 compounds, 0.44% hits;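 active = calcium response B-score plate-corrected fluorescence ratio at least 3 library SD, with starting fluorescence B-score inside 5 SD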
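Assay system: stable human MrgX1 HEK293 cell line. Quantity: 15,000 cells per well. Schedule: cells plated overnight, dye loaded 0.5 h 37 °C, 0.5 h room temperature. Detection: Fluo-4 NW calcium-flux fluorescence, kinetic read. Read-out basis: peak-minus-minimum fluorescence over baseline, converted to B scores. Control set: positive and negative control wells on each plate.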
RGS4 pot = RGS4 potentiation or activation | AID 463111 | B-score at 10 µM | HEK293 M3R/inducible RGS4, carbachol calcium flux Fluo4; hits give low values | 310,000 compounds, 0.92% hits;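 active = B-score of the integrated calcium signal more than 4 SD below the library mean, with starting fluorescence not abnormally high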;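 note: negative B-score means reduced calcium response which marks RGS4 activation or potentiation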
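System: HEK293 FlpIn-TREx cells, stable M3R, doxycycline-inducible RGS4. Timing: overnight RGS4 induction, 30 min dye load 37 °C, 20 min compound RT. Also added: carbachol, ECmax concentration. Measured by: Fluo4 fluorescence kinetic imaging of calcium. Evaluation: integrated calcium ratio converted to B score.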
MrgX1 PAM = allosterically activates human MrgX1 receptor signaling | 310,000 compounds, 0.63% hits | Q96LB2 | B-score at 10 µM | MrgX1-HEK293, Fluo-4 calcium flux, FDSS; hits give high values;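 active = plate-corrected calcium response at least 3 library SD above typical, normal starting fluorescence, not activating the receptor alone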;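 note: compound read alongside a low EC10 to EC30 dose of BAM8-22 agonist; peak minus trough fluorescence over baseline measured at the second addition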
The depositor's hits bear a star. In the library only some 3.5% were active in any assay of this set; here they are far more common.

For Cc1nnc(SCc2cc(=O)[nH]c(/N=C(\N)Nc3ccccc3Sc3ccccc3)n2)s1 the results were MrgX1 antagonist inactive, RGS4 inh inactive, MrgX1 ag inactive, RGS4 pot -7.4* and MrgX1 PAM inactive.
For OCCCCNCc1ccc(OCc2ccccc2Cl)cc1 the results were MrgX1 antagonist inactive, RGS4 inh inactive, MrgX1 ag inactive, RGS4 pot -7* and MrgX1 PAM inactive.
For Cc1cc2n(c1)CCn1c(C)ccc1-2 the results were MrgX1 antagonist -4.6*, RGS4 inh inactive, MrgX1 ag inactive, RGS4 pot inactive and MrgX1 PAM inactive.
`COc1ccc(Br)cc1C(=O)Nc1ccc(Cc2ccncc2)cc1` gave MrgX1 antagonist inactive, RGS4 inh inactive, MrgX1 ag inactive, RGS4 pot inactive and MrgX1 PAM inactive.
For Cc1sc2nc(CSc3cccc(C(F)(F)F)c3)[nH]c(=O)c2c1C the results were MrgX1 antagonist -5.1*, RGS4 inh inactive, MrgX1 ag inactive, RGS4 pot inactive and MrgX1 PAM inactive.
For O=C(NC12CC3CC(CC(C3)C1)C2)c1cccc(OC(F)F)c1 the results were MrgX1 antagonist inactive, RGS4 inh inactive, MrgX1 ag inactive, RGS4 pot inactive and MrgX1 PAM inactive.
`N#C/C(=C\c1ccc(Sc2ccccc2)o1)c1nc2ccccc2[nH]1` gave MrgX1 antagonist inactive, RGS4 inh inactive, MrgX1 ag inactive, RGS4 pot inactive and MrgX1 PAM 7.6*.
For COc1cc(C2C3=C(Nc4nc(N)[nH]c(=O)c42)c2ccccc2C3=O)ccc1O (configuration not stated) the results were MrgX1 antagonist inactive, RGS4 inh inactive, MrgX1 ag inactive, RGS4 pot inactive and MrgX1 PAM inactive.
For CCCOC(=O)c1c(-c2ccc(OC)cc2)oc2ccc(-c3ccc(OC)nc3)cc12 the results were MrgX1 antagonist -8.3*, RGS4 inh inactive, MrgX1 ag inactive, RGS4 pot inactive and MrgX1 PAM inactive.
For CCCN(CCC)CCNC(=O)c1cc2c(-c3ccc(Cl)cc3)nn(C)c2s1 the results were MrgX1 antagonist inactive, RGS4 inh inactive, MrgX1 ag inactive, RGS4 pot -7.2* and MrgX1 PAM inactive.
Screening C#CCOCCOCCOCCNc1nc(N2CCN(C(=O)CCCCCCCCCCNC(=O)[C@H]([C@@H](C)CC)n3cc(CCCCN=C(N)N)nn3)CC2)nc(N2CCN(C(=O)CCCCCCCCCCNC(=O)[C@H](CCCN=C(N)N)n3cc(C[C@@H](C)CC)nn3)CC2)n1 returned MrgX1 antagonist inactive, MrgX1 ag 33* and MrgX1 PAM inactive.
For Oc1cccc2c(NC(=S)Nc3ccc(SC(F)F)cc3)cccc12 the results were MrgX1 antagonist -5.3*, RGS4 inh inactive, MrgX1 ag inactive, RGS4 pot inactive and MrgX1 PAM inactive.
For Cc1ccc(-n2ncc3c2CC(C)(C)CC3NC(=O)c2ccccn2)cc1 (configuration not stated) the results were MrgX1 antagonist inactive, RGS4 inh inactive, MrgX1 ag inactive, RGS4 pot inactive and MrgX1 PAM inactive.
Cc1cc(NCCCO)n2nc(-c3cccs3)cc2n1 was read as MrgX1 antagonist inactive, RGS4 inh inactive, MrgX1 ag inactive, RGS4 pot inactive and MrgX1 PAM inactive.
`O=[N+]([O-])c1cc(S(=O)(=O)N2CCCCCC2)ccc1F` gave MrgX1 antagonist inactive, MrgX1 ag inactive and MrgX1 PAM 6.6*.
For CN(C)S(=O)(=O)N(CC(=O)NCCSCc1ccc(Cl)cc1)c1ccccc1 the results were MrgX1 antagonist -7.8*, RGS4 inh inactive, MrgX1 ag inactive, RGS4 pot inactive and MrgX1 PAM inactive.
COc1ccc(/C=N/NC(=O)c2ccc3c(c2)OCCO3)cc1[N+](=O)[O-] was read as MrgX1 antagonist inactive, RGS4 inh inactive, MrgX1 ag inactive, RGS4 pot inactive and MrgX1 PAM inactive.
Screening CC1CN(c2ccccc2)NC1=O (configuration not stated) returned MrgX1 antagonist inactive, RGS4 inh inactive, MrgX1 ag inactive, RGS4 pot inactive and MrgX1 PAM inactive.
For Cc1nn(-c2ccccc2)c(C)c1NC(=O)COC(=O)C1CC(=O)N(CCc2ccccc2)C1 (configuration not stated) the results were MrgX1 antagonist inactive, RGS4 inh inactive, MrgX1 ag inactive, RGS4 pot inactive and MrgX1 PAM inactive.
Screening C1=CN2CCC1C(c1ccccc1)C2 (configuration not stated) returned MrgX1 antagonist inactive, RGS4 inh inactive, MrgX1 ag inactive, RGS4 pot -7.3* and MrgX1 PAM inactive.
CCOc1cccc(CNc2ccc(O)cc2)c1OCc1ccccc1Cl was read as MrgX1 antagonist inactive, RGS4 inh inactive, MrgX1 ag 29*, RGS4 pot inactive and MrgX1 PAM inactive.
Screening Nc1c(C(=O)Nc2ccc(F)cc2)sc2nc(-c3ccco3)ccc12 returned MrgX1 antagonist -4.9*, RGS4 inh inactive, MrgX1 ag inactive, RGS4 pot inactive and MrgX1 PAM inactive.
COc1cc2c(cc1NC(=O)CSc1ccc(C)cc1)oc1ccccc12 was read as MrgX1 antagonist inactive, RGS4 inh inactive, MrgX1 ag inactive, RGS4 pot inactive and MrgX1 PAM inactive.
Screening COc1cc2nc(N(CCCN(C)C)C(=O)c3ccc(C(=O)c4ccccc4)cc3)sc2cc1OC returned MrgX1 antagonist inactive, RGS4 inh inactive, MrgX1 ag inactive, RGS4 pot inactive and MrgX1 PAM inactive.
Cc1cccc(NC(=O)c2sc3nc(-c4ccccc4)cn3c2C)n1 was read as MrgX1 antagonist inactive, RGS4 inh inactive, MrgX1 ag inactive, RGS4 pot inactive and MrgX1 PAM inactive.
`COc1cccc(CN2CCN(C(=O)c3cc(-c4ccncc4)nc4ccc(C)cc34)CC2)c1` gave MrgX1 antagonist inactive, RGS4 inh inactive, MrgX1 ag inactive, RGS4 pot -7* and MrgX1 PAM inactive.
For Cc1cc(NCCN2CCOCC2)n2c(nc3ccccc32)c1C#N the results were MrgX1 antagonist inactive, RGS4 inh inactive, MrgX1 ag inactive, RGS4 pot inactive and MrgX1 PAM inactive.
`CN(C(=O)/C=C/c1cnc2ccccc2c1)C1CCCCC1` gave MrgX1 antagonist inactive, RGS4 inh inactive, MrgX1 ag inactive, RGS4 pot inactive and MrgX1 PAM inactive.
For O=C(NCC1CCCO1)/C(=C\c1cccc([N+](=O)[O-])c1)NC(=O)c1ccccc1 (configuration not stated) the results were MrgX1 antagonist -5.7*, RGS4 inh inactive, MrgX1 ag inactive, RGS4 pot inactive and MrgX1 PAM inactive.
For NS(=O)(=O)c1cc(C(=O)NC2CCSc3ccccc32)ccc1Cl (configuration not stated) the results were MrgX1 antagonist inactive, RGS4 inh inactive, MrgX1 ag 62*, RGS4 pot inactive and MrgX1 PAM inactive.
